Experimental data gathered from unrelated publications.
Lines come from different studies, so protocols differ.
Target: Proto-oncogene tyrosine-protein kinase ROS (ROS1, Homo sapiens, UniProt P08922)

COc1ccc2c(O[C@@H]3C[C@H]4C(=O)N[C@]5(C(=O)O)CC5/C=C\CCCCC[C@H](NC(=O)OC5CCCC5)C(=O)N4C3)cc(-c3csc(NC(=O)C(C)C)n3)nc2c1C (stereo partly shown) — remaining binding (cell-free assay; competition with immobilised ligand; 1 µM): 100%
COc1ccnn2ncc(-c3ccnc(N(C)C)n3)c12 — remaining binding (binding; 1 µM): 100%
O=C(Nc1cccnn1)N1CCC(=Cc2cccc(Oc3ccc(C(F)(F)F)cn3)c2)CC1 — remaining binding (cell-free assay; competition with immobilised ligand; 1 µM): 80%
COc1cnc(Nc2cccc(S(N)(=O)=O)c2)nc1N1CCN(c2ccccc2)C(=O)C1 — remaining binding (binding; competition with immobilised ligand; 1 µM): 100%
c1cncc(-c2cccc(Nc3nccc(NC4CCCCC4)n3)c2)c1 — remaining binding (binding; competition with immobilised ligand; 10 µM): 20%
CN(C)c1nccc(-c2cnc3ncccn23)n1 — remaining binding (binding; 1 µM): 71%
O=C(NCCCN1CCOCC1)c1ccc(Nc2nccc(-c3cc4ccccc4s3)n2)cc1 — remaining binding (binding; competition with immobilised ligand; 1 µM): 53%
CNCc1ccccc1-c1csc([C@@H](C)Nc2nc(C)nc3cc(OC)c(OC)cc23)c1 — remaining binding (cell-free assay; competition with immobilised ligand; 1 µM): 84%
C[C@H]1CCN(c2nccc(-c3cnn4ncccc34)n2)C1 — remaining binding (binding; 1 µM): 91%
C=CC(=O)N1CCC(C(=O)NCC(=O)N2CCN(c3nc(-c4cnc(N)nc4C(F)F)nc(N4CCOCC4)n3)CC2)CC1 — remaining binding (binding; competition with immobilised ligand; 1 µM): 87%
CN(c1nccc(-c2cnn3ncccc23)n1)C1CC1 — remaining binding (binding; 1 µM): 100%
O=C(NCCCC1CCCCC1)c1ccc(CNC(=O)c2cnn(-c3ccccc3)c2C(F)(F)F)cc1 — remaining binding (cell-free assay; competition with immobilised ligand; 0.1 µM): 100%
CC1CCCN1c1nccc(-c2cnn3ncccc23)n1 (stereo not shown) — remaining binding (binding; 1 µM): 100%
O=C(NCC1CCOCC1)c1n[nH]cc1NC(=O)c1c(F)cccc1F — remaining binding (binding; competition with immobilised ligand; 1 µM): 100%
O=C(NCCCN1CCOCC1)c1ccc(Nc2ncc(Cl)c(-c3ccc(Cl)s3)n2)cc1 — remaining binding (binding; competition with immobilised ligand; 1 µM): 47%
N[C@@H]1CCN(c2nccc(-c3cnn4ncccc34)n2)C1 — remaining binding (binding; 1 µM): 72%
CO[C@H]1CC[C@H](CNc2ccc(S(=O)(=O)NC(=O)c3ccc(N4CCN(CC5=C(c6ccc(Cl)cc6)CC(C)(C)CC5)CC4)cc3Oc3cnc4[nH]ccc4c3)cc2[N+](=O)[O-])CC1 — remaining binding (cell-free assay; competition with immobilised ligand; 1 µM): 72%
C[C@@H](c1ccc(-n2cnc3c(N)ncnc32)cc1)N1CCc2nn(C)c(Cc3ccccc3)c2C1=O — remaining binding (binding; competition with immobilised ligand; 0.1 µM): 100%
CCN1CCN(Cc2ccc(C(=O)Nc3ccc(C)c(Oc4ccc5c(c4)CC(=O)N5)c3)cc2C(F)(F)F)CC1 — remaining binding (binding; competition with immobilised ligand; 1 µM): 100%
CN(C)CC#Cc1ccc(OCCCc2sc(N3CCc4cccc(C(=O)Nc5nc6ccccc6s5)c4C3)nc2C(=O)O)c(F)c1 — remaining binding (cell-free assay; competition with immobilised ligand; 1 µM): 93%
c1cnn2ncc(-c3ccnc(N4CCC45COC5)n3)c2c1 — remaining binding (binding; 1 µM): 100%
O=C(c1ccc(Nc2ncc(Cl)c(-c3ccc(Cl)s3)n2)cc1)N1CCC(N2CCCC2)CC1 — remaining binding (binding; competition with immobilised ligand; 1 µM): 37%
